Series [1] in a line: Distribution co-efficient, log D of the compound at pH 7.4. Format: physicochemical. As to conditions: buffer.
In series [2] the test system is PC-12. Kind of series: Induction of apoptosis in rat PC12 cells assessed as ROS induction at 200 uM measured after 1 to 4 hrs by DHR oxidation-based fluorometric assay. Format: functional, cell-based. In outline:
(§1)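 PC12 cells in 96-well plates were loaded with DHR (0.1 µM) for 30 min at 37 °C, washed, then treated 1 h or 4 h. Medium was replaced with PBS and fluorescence read for 30 min (ex 485/em 535 nm). The slope gave ROS production, relative to the untreated-control slope at 4 h. Untreated and DMSO controls. Mean of 3 experiments ± S.D.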

Series [3] deals with PC-12. Kind of series: Induction of apoptosis in rat PC12 cells at 200 uM after 24 hrs by trypan blue exclusion assay in presence of DHR. It counts as functional, cell-based. In outline:
(§2)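 PC12 cells exposed 24 h to chelator (25, 100 or 200 µM), alone or together with ZnSO4, caspase-3 inhibitor, or DHR as ROS scavenger. Each additive was also tested alone. Stained with trypan blue. Dead cells expressed as % of total cells. Mean of 4 experiments ± S.D. One-way ANOVA with Holm-Sidak, compared against DMSO.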

Series [4] relates to PC-12. As to the kind of experiment: Induction of apoptosis in rat PC12 cells assessed as ROS induction by DHE oxidation-based fluorometric assay. Format: functional, cell-based.
In series [5] the test system is PC-12. As to the kind of experiment: Induction of apoptosis in rat PC12 cells at 200 uM after 24 hrs by trypan blue exclusion assay in presence of caspase-3 inhibitor C3-I. Format: functional, cell-based. In outline: as §2
Series [6] in a line: Metal chelating activity of the compound assessed as zinc affinity by UV spectroscopy. Format: functional. Summed up:
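Compound diluted from a 10 mM DMSO stock to 50 µM final in 50 mM Hepes, 100 mM NaNO3, pH 7.4. ZnSO4 added at 0–1 equiv and equilibrated 60 min. Absorbance spectra recorded from 260 to 500 nm; change followed at 360 and 400 nm.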

Series [7] relates to PC-12. As to the kind of experiment: Induction of apoptosis in rat PC12 cells after 24 hrs by trypan blue exclusion assay. Format: functional, cell-based. As to conditions: for EC50: PC-12, 24 h. Summed up:
(§3)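 PC12 cells (rat pheochromocytoma) grown in DMEM with 5% horse serum, 10% FBS, penicillin/streptomycin and sodium pyruvate at 37 °C, 5% CO2. Treated 24 h at 10, 25, 50, 75, 100 and 200 µM in DMSO (0.1% final). Trypan blue in 0.9% NaCl added 1:4 for 30 min at 37 °C. Blue cells counted as dead, as % of total cells. Mean of 4 experiments ± S.D.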

In series [8] the test system is PC-12. As to the kind of experiment: Induction of apoptosis in rat PC12 cells at 200 uM after 24 hrs by trypan blue exclusion assay. It counts as functional, cell-based. Summed up:
as §3

Series [9] concerns PC-12. Kind of series: Induction of apoptosis in rat PC12 cells at 200 uM after 24 hrs by trypan blue exclusion assay in presence of ZnSO4. It counts as functional, cell-based. In outline: as §2
Series [10] relates to PC-12. Kind of series: Induction of apoptosis in rat PC12 cells assessed as procaspase-3 activation at 200 uM after 24 hrs by fluorometric assay. It counts as functional, cell-based. In outline:
(§4)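 PC12 cells in 96-well plates were treated 4 h. Lysed in modified RIPA buffer (50 mM Tris-HCl pH 7.4, 1% Igepal, 0.25% deoxycholate, 150 mM NaCl, 1 mM EGTA) containing 20 µM (DEVD)2-rhodamine 110. Lysate incubated 24 h at 37 °C, fluorescence read at ex 485/em 535 nm. Wells with 1 µM Ac-DEVD-cmk served as negative control. DMSO control; staurosporine 0.5 and 1 µM as positive controls. Mean of 5 experiments ± S.D.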

Series [11] deals with PC-12. Kind of series: Induction of apoptosis in rat PC12 cells at 25 uM after 24 hrs by trypan blue exclusion assay in presence of caspase-3 inhibitor C3-I. Format: functional, cell-based. In outline: as §2
Series [12] relates to PC-12. Kind of series: Induction of apoptosis in rat PC12 cells at 25 uM after 24 hrs by trypan blue exclusion assay in presence of ZnSO4. Format: functional, cell-based. In outline: as §2
Series [13] relates to PC-12. As to the kind of experiment: Induction of apoptosis in rat PC12 cells assessed as ROS induction at 25 uM measured after 1 to 4 hrs by DHR oxidation-based fluorometric assay. It counts as functional, cell-based. In outline: as §1
The subject of series [14] is PC-12. Kind of series: Induction of apoptosis in rat PC12 cells assessed as procaspase-3 activation at 25 uM after 24 hrs by fluorometric assay. Format: functional, cell-based. As to conditions: in the assay text read “after 4 hrs” for “after 24 hrs”. In outline: as §4
Series [15] deals with PC-12. As to the kind of experiment: Induction of apoptosis in rat PC12 cells assessed as procaspase-3 activation at 0.5 uM after 24 hrs by fluorometric assay. Format: functional. In outline:
(§5)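 Rat PC12 cells were seeded in 96-well plates at 28 × 10^4 for 24 h, then treated for 4 h, with DMSO-treated cells as control. Cells were lysed in modified RIPA buffer (50 mM Tris-HCl pH 7.4, 1% Igepal, 0.25% deoxycholate, 150 mM NaCl, 1 mM EGTA) containing 20 µM (DEVD)2-Rhodamine 110. Lysate was incubated 24 h at 37 °C and read at ex 485/em 535 nm as RFU/million cells.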

The subject of series [16] is PC-12. Kind of series: Induction of apoptosis in rat PC12 cells assessed as procaspase-3 activation at 1 uM after 24 hrs by fluorometric assay. Format: functional. In outline: as §5
Series [17] concerns PC-12. As to the kind of experiment: Induction of apoptosis in rat PC12 cells at 100 uM after 24 hrs by trypan blue exclusion assay in presence of caspase-3 inhibitor C3-I. Format: functional, cell-based. Summed up: as §2
In series [18] the test system is PC-12. As to the kind of experiment: Induction of apoptosis in rat PC12 cells at 100 uM after 24 hrs by trypan blue exclusion assay in presence of ZnSO4. Format: functional, cell-based. In outline:
as §2

Series [19] deals with PC-12. As to the kind of experiment: Induction of apoptosis in rat PC12 cells assessed as ROS induction at 100 uM measured after 1 to 4 hrs by DHR oxidation-based fluorometric assay. Format: functional, cell-based. In outline:
as §1

Series [20] is described as follows: Lipophilicity, log P of the compound. It counts as physicochemical. As to conditions: octanol/water.
For series [21], the system named is PC-12. As to the kind of experiment: Induction of apoptosis in rat PC12 cells at 100 uM after 24 hrs by trypan blue exclusion assay in presence of DHR. Format: functional, cell-based. Summed up:
as §2

The test system of series [22] is PC-12. Kind of series: Induction of apoptosis in rat PC12 cells assessed as procaspase-3 activation at 100 uM after 24 hrs by fluorometric assay. Format: functional, cell-based. In outline:
as §4

Active and inactive are the calls of the source. The calls are words filed in the database; no cut-off is given here.

A word on the logD: it is lipophilicity at a set pH, counting ionised and neutral species. Higher therefore signals higher lipophilicity. In general, Kd refers to the constant that tells how readily two partners part at equilibrium. By EC50 is commonly meant the concentration that produces a half-maximal response. A higher EC50 goes with a need for much substance. Broadly, the logP is the decadic logarithm of the partition coefficient of the neutral form, usually between octanol and water. The low end stands for a more hydrophilic compound, the high end for a more lipophilic compound.

In the case of `Cc1ncc(CO)c(/C=N/NC(=O)CN2CCN(Cc3ccccc3)CC2)c1O`, the logD in series [1] came out at 1.27. Moreover, the result in series [2] and in series [10] was Active. Moreover, the result in [3], in series [4], in series [5] and in series [9] was inactive. The Kd in [6] was 0.2 pM. The Activity entry in series [7] was “Dose-dependent effect”. In addition, the EC50 entry in series [8] is on record as “ND(Insoluble)”.
`O=C(CN1CCN(Cc2ccccc2)CC1)NNC(=O)CN(Cc1ccccn1)Cc1ccccn1` registered a logD in series [1] of 1.4. Moreover, the outcome in series [2], in series [3], in series [4] and in series [5] was inactive. Besides, the Kd in series [6] amounted to 1000 pM. The Activity entry in series [7] is “Dose-dependent effect”. Besides, the EC50 result in series [8] is given as “ND(Insoluble)”. Besides, the result in [9] and in series [10] was Active.
As to `c1ccc(CN(CCN(Cc2ccccn2)Cc2ccccn2)Cc2ccccn2)nc1`, the result in series [11], in series [4] and in series [12] was inactive. Besides, the result in series [13] and in [14] was Active. Also, the Kd in series [6] worked out at 0.00026 pM. In addition, the Activity result in series [7] was “Dose-dependent effect”. Besides, it took 38000 nM to reach a half-maximal effect in series [7] (EC50).
With `CN[C@@H]1C[C@H]2O[C@@](C)([C@@H]1OC)n1c3ccccc3c3c4c(c5c6ccccc6n2c5c31)C(=O)NC4` [STAUROSPORINE], the RFU in series [15] stood at 6000; in series [16], 30000.
On to `C=CCc1cccc(/C=N/NC(=O)CN2CCN(Cc3ccccc3)CC2)c1O` [PAC-1], for which the outcome in series [17], in [4], in [18] and in series [21] was inactive. Also, the result in [19] and in series [22] was Active. Also, the logP in [20] came out at 3.43. In addition, the Kd in [6] was found to be 42000 pM. Besides, in [7], the Activity entry is “Dose-dependent effect”. The compound further had an EC50 in series [7] of 122000 nM.

(Values after ChEMBL document CHEMBL2413052, “Synthesis and initial in vitro biological evaluation of two new zinc-chelating compounds: comparison with TPEN and PAC-1” (Bioorg Med Chem, 2013).)
